# Measurements as given in ChEMBL document CHEMBL3784931, “Synthesis and evaluation of novel angiotensin II receptor 1 antagonists as anti-hypertension drugs” (Bioorg Med Chem, 2016).
# Key:
# [1] = molecular target: T1, Type-1 angiotensin II receptor A (Rattus norvegicus, UniProt P25095); assay: Displacement of [125I]-Ang II from Angiotensin 2 type-1A receptor in rat vascular smooth muscle cells after 150 mins by gamma counting method
# T1 sequence (P25095 whole entry): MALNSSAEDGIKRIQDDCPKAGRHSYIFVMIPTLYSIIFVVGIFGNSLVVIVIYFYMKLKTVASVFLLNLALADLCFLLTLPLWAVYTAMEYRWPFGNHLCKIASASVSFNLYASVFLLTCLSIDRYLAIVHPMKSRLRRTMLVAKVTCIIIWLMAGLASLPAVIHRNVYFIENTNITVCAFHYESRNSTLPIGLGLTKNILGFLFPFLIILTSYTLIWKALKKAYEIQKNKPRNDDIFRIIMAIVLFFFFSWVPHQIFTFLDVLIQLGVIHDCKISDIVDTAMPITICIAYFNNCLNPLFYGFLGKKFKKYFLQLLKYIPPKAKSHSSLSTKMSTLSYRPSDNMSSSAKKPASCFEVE
# Outline: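 Rat vascular smooth muscle cells (passages 3–6) were seeded at 10⁶ cells/well and grown at 37 °C in 5% CO₂. Nonspecific binding was taken with 1 µM Ang II. Cells were washed three times, lysed 10 min in 0.1 M NaOH, and bound radioactivity was gamma counted.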
# Rattus norvegicus [2] = assay: Antihypertensive activity in spontaneous hypertensive rat model assessed as mean blood pressure at 10 mg/kg, po administered for 2 hrs; format: functional
# Outline: (§1)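 Male SHRs were randomized, n = 6 per group. Compound was suspended in DMSO/oleic acid (1:4) and given by oral gavage; vehicle controls got the same volume of solvent. SBP and DBP were recorded in conscious animals by noninvasive tail-artery manometry. MBP = (SBP − DBP)/3 + DBP. Data are mean ± SEM, with p < 0.05 taken as significant.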
# Rattus norvegicus [3] = assay: Antihypertensive activity in spontaneous hypertensive rat model assessed as mean blood pressure at 15 mg/kg, po administered for 2 hrs; format: functional; outline: as §1
# [4] = Tmax in Wistar rat plasma at 10 mg/kg, po after 0.5 to 72 hrs by HPLC analysis; format: ADME, organism-based
# Outline: (§2)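 Wistar rats got an oral dose. Venous blood (0.5 mL) was taken predose and at 0.5, 1, 2, 4, 6, 8, 12, 24, 48 and 72 h, and plasma was spun 4000 × g, 4 °C, 10 min. Samples with internal standard were acetonitrile-precipitated, filtered and run on C18 reverse-phase HPLC with UV detection. Calibration used weighted regression of peak height ratio.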
# [5] = Cmax in Wistar rat plasma at 10 mg/kg, po after 0.5 to 72 hrs by HPLC analysis; format: ADME, organism-based; parameters: dose 10 mg/kg, route oral; outline: as §2
# [6] = Elimination rate constant in Wistar rat plasma at 10 mg/kg, po after 0.5 to 72 hrs by HPLC analysis; format: ADME, organism-based; outline: as §2
# [7] = Terminal half life in Wistar rat plasma at 10 mg/kg, po after 0.5 to 72 hrs by HPLC analysis; format: ADME, organism-based; conditions: read-out: beta t1/2 (converted); outline: as §2
# [8] = AUC (0 to 72 hrs) in Wistar rat plasma at 10 mg/kg, po by HPLC analysis; format: ADME, organism-based; parameters: dose 10 mg/kg, time < 72 hr, route oral; outline: as §2
# [9] = Tmax in Wistar rat heart at 10 mg/kg, po after 0.5 to 72 hrs by HPLC analysis; format: ADME, organism-based
# Outline: (§3)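 Wistar rats were dosed orally and killed by abdominal aorta transection at 0.5, 1, 2, 4, 6, 8, 12, 24, 48 and 72 h. Organs were excised at once, minced and homogenized at 4 °C in normal saline to a 25% (w/v) homogenate. After spinning at 3000 × g, 4 °C, 10 min, supernatants were analysed by HPLC. Values are mean ± SEM, n = 5 per point.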
# [10] = Cmax in Wistar rat heart at 10 mg/kg, po after 0.5 to 72 hrs by HPLC analysis; format: ADME, organism-based; parameters: dose 10 mg/kg, route oral; outline: as §3
# [11] = Elimination rate constant in Wistar rat heart at 10 mg/kg, po after 0.5 to 72 hrs by HPLC analysis; format: ADME, organism-based; outline: as §3
# [12] = Terminal half life in Wistar rat heart at 10 mg/kg, po after 0.5 to 72 hrs by HPLC analysis; format: ADME, organism-based; conditions: read-out: beta t1/2 (converted); outline: as §3
# Heart = assay: AUC (0 to 72 hrs) in Wistar rat heart at 10 mg/kg, po by HPLC analysis; format: ADME, organism-based; parameters: time < 72 hr, dose 10 mg/kg, route oral; conditions: in vivo; outline: as §3
# [13] = Tmax in Wistar rat liver at 10 mg/kg, po after 0.5 to 72 hrs by HPLC analysis; format: ADME, organism-based; outline: as §3
# [14] = Cmax in Wistar rat liver at 10 mg/kg, po after 0.5 to 72 hrs by HPLC analysis; format: ADME, organism-based; parameters: dose 10 mg/kg, route oral; outline: as §3
# [15] = Elimination rate constant in Wistar rat liver at 10 mg/kg, po after 0.5 to 72 hrs by HPLC analysis; format: ADME, organism-based; outline: as §3
# [16] = Terminal half life in Wistar rat liver at 10 mg/kg, po after 0.5 to 72 hrs by HPLC analysis; format: ADME, organism-based; conditions: read-out: beta t1/2 (converted); outline: as §3
# Liver = assay: AUC (0 to 72 hrs) in Wistar rat liver at 10 mg/kg, po by HPLC analysis; format: ADME, organism-based; parameters: time < 72 hr, dose 10 mg/kg, route oral; conditions: in vivo; outline: as §3
# [17] = Tmax in Wistar rat spleen at 10 mg/kg, po after 0.5 to 72 hrs by HPLC analysis; format: ADME, organism-based; outline: as §3
# [18] = Cmax in Wistar rat spleen at 10 mg/kg, po after 0.5 to 72 hrs by HPLC analysis; format: ADME, organism-based; parameters: dose 10 mg/kg, route oral; outline: as §3
# [19] = Elimination rate constant in Wistar rat spleen at 10 mg/kg, po after 0.5 to 72 hrs by HPLC analysis; format: ADME, organism-based; outline: as §3
# [20] = Terminal half life in Wistar rat spleen at 10 mg/kg, po after 0.5 to 72 hrs by HPLC analysis; format: ADME, organism-based; conditions: read-out: beta t1/2 (converted); outline: as §3
# Spleen = assay: AUC (0 to 72 hrs) in Wistar rat spleen at 10 mg/kg, po by HPLC analysis; format: ADME, organism-based; parameters: time < 72 hr, dose 10 mg/kg, route oral; conditions: in vivo; outline: as §3
# [21] = Tmax in Wistar rat lung at 10 mg/kg, po after 0.5 to 72 hrs by HPLC analysis; format: ADME, organism-based; outline: as §3
# [22] = Cmax in Wistar rat lung at 10 mg/kg, po after 0.5 to 72 hrs by HPLC analysis; format: ADME, organism-based; parameters: dose 10 mg/kg, route oral; outline: as §3
# [23] = Elimination rate constant in Wistar rat lung at 10 mg/kg, po after 0.5 to 72 hrs by HPLC analysis; format: ADME, organism-based; outline: as §3
# [24] = Terminal half life in Wistar rat lung at 10 mg/kg, po after 0.5 to 72 hrs by HPLC analysis; format: ADME, organism-based; conditions: read-out: beta t1/2 (converted); outline: as §3
# Lung = assay: AUC (0 to 72 hrs) in Wistar rat lung at 10 mg/kg, po by HPLC analysis; format: ADME, organism-based; parameters: dose 10 mg/kg, time < 72 hr, route oral; conditions: in vivo; outline: as §3
# [25] = Tmax in Wistar rat kidney at 10 mg/kg, po after 0.5 to 72 hrs by HPLC analysis; format: ADME, organism-based; outline: as §3
# [26] = Cmax in Wistar rat kidney at 10 mg/kg, po after 0.5 to 72 hrs by HPLC analysis; format: ADME, organism-based; parameters: dose 10 mg/kg, route oral; outline: as §3
compound,measurement,setting,value
CCCCc1nc(Cl)c(C(=O)O)n1Cc1ccc(-c2ccccc2-c2noc(=O)[nH]2)cc1,IC50,[1],3.16 nM
same,Ki,[1],2.29 nM
same,Activity,Rattus norvegicus [2],41 mmHg
same,Activity,Rattus norvegicus [3],62 mmHg
same,Tmax,[4],2 h
same,Cmax,[5],10.3 ng/mL
same,k el,[6],1.11e-05 s⁻¹
same,half-life,[7],18.2 h
same,AUC(0-t) at 72 h,[8],296 ng·h/mL
same,Tmax,[9],0.5 h
same,Cmax,[10],8.87 ng/g
same,k el,[11],2.11e-05 s⁻¹
same,half-life,[12],9.13 h
same,AUC,Heart,200.41 ng·h/g
same,Tmax,[13],0.5 h
same,Cmax,[14],9.56 ng/g
same,k el,[15],1.94e-05 s⁻¹
same,half-life,[16],10.7 h
same,AUC,Liver,260.05 ng·h/g
same,Tmax,[17],4 h
same,Cmax,[18],8.84 ng/g
same,k el,[19],2.19e-05 s⁻¹
same,half-life,[20],8.74 h
same,AUC,Spleen,275.21 ng·h/g
same,Tmax,[21],1 h
same,Cmax,[22],9.16 ng/g
same,k el,[23],1.64e-05 s⁻¹
same,half-life,[24],12.4 h
same,AUC,Lung,213.96 ng·h/g
same,Tmax,[25],0.5 h
same,Cmax,[26],10.5 ng/g
